Data reported in ChEMBL document CHEMBL5036385, “Piperazinobenzodiazepinones: New Encephalitic Alphavirus Inhibitors via Ring Expansion of 2-Dichloromethylquinazolinones” (ACS Med Chem Lett, 2022).

These compounds were tested on Venezuelan equine encephalitis virus (assay: Antiviral activity against Venezuelan equine encephalitis virus infected in African green monkey Vero 76 cells assessed as virus induced cytopathic effect measured after 48 hrs). Details: Vero 76, 48 h.
Type: functional, organism-based

SMILES | EC50
COc1ccc(N2C(=O)c3cc([N+](=O)[O-])ccc3N=C3C2N(Cc2ccccc2)CCN3C)cc1 (centres undefined) | 3 µM
COc1ccc(N2C(=O)c3cc([N+](=O)[O-])ccc3N=C3C2N(Cc2ccccc2)CCN3Cc2ccccc2)cc1 (centres undefined) | 19.8 µM
COc1ccc(N2C(=O)c3cc(C#N)ccc3N=C3C2N(C)CCN3C)cc1 (centres undefined) | 4.2 µM
COc1ccc(N2C(=O)c3cc([N+](=O)[O-])ccc3N=C3C2N(C2CCCCC2)CCN3C)cc1 (centres undefined) | 7 µM
CN1CCN(C)C2C1=Nc1ccc(F)cc1C(=O)N2c1ccccc1 (centres undefined) | > 30 µM
COc1ccc(N2C(=O)c3cc([N+](=O)[O-])ccc3N=C3[C@H]2N(C)[C@H]2CCCC[C@@H]2N3C)cc1 | 5.6 µM
COc1ccc(N2C(=O)c3cc(C#N)cc(Br)c3N=C3C2N(C)CCN3C)cc1F (centres undefined) | 4.1 µM
CN1CCN(C)C2C1=Nc1ccc(C#N)cc1C(=O)N2c1ccccc1 (centres undefined) | 7 µM
COc1ccc(N2C(=O)c3cc([N+](=O)[O-])ccc3N=C3[C@@H]2N(C)[C@@H]2CCCC[C@H]2N3C)cc1 | 4.7 µM
CN1CCN(C)C2C1=Nc1cc([N+](=O)[O-])ccc1C(=O)N2c1ccccc1 (centres undefined) | > 30 µM

What follows are compounds tested on Eastern equine encephalitis virus (assay: Antiviral activity against eastern equine encephalitis virus infected in African green monkey Vero 76 cells assessed as virus induced cytopathic effect measured after 48 hrs). Details: Vero 76, 48 h.
Type: functional, organism-based

SMILES | EC50
COc1ccc(N2C(=O)c3cc([N+](=O)[O-])ccc3N=C3C2N(Cc2ccccc2)CCN3C)cc1 (centres undefined) | 3.2 µM
COc1ccc(N2C(=O)c3cc([N+](=O)[O-])ccc3N=C3C2N(Cc2ccccc2)CCN3Cc2ccccc2)cc1 (centres undefined) | 13.8 µM
COc1ccc(N2C(=O)c3cc(C#N)ccc3N=C3C2N(C)CCN3C)cc1 (centres undefined) | 2.5 µM
COc1ccc(N2C(=O)c3cc([N+](=O)[O-])ccc3N=C3C2N(C2CCCCC2)CCN3C)cc1 (centres undefined) | 6.2 µM
CN1CCN(C)C2C1=Nc1ccc(F)cc1C(=O)N2c1ccccc1 (centres undefined) | > 30 µM
COc1ccc(N2C(=O)c3cc([N+](=O)[O-])ccc3N=C3[C@H]2N(C)[C@H]2CCCC[C@@H]2N3C)cc1 | 3.8 µM
COc1ccc(N2C(=O)c3cc(C#N)cc(Br)c3N=C3C2N(C)CCN3C)cc1F (centres undefined) | 3.2 µM
CN1CCN(C)C2C1=Nc1ccc(C#N)cc1C(=O)N2c1ccccc1 (centres undefined) | 4.4 µM
COc1ccc(N2C(=O)c3cc([N+](=O)[O-])ccc3N=C3[C@@H]2N(C)[C@@H]2CCCC[C@H]2N3C)cc1 | 4.5 µM
CN1CCN(C)C2C1=Nc1cc([N+](=O)[O-])ccc1C(=O)N2c1ccccc1 (centres undefined) | > 30 µM

Each compound was assayed on Vero 76 (assay: Cytotoxicity against African green monkey Vero 76 assessed as reduction in cell viability measured after 72 hrs). Details: chlorocebus sabaeus, vero 76, 72 h.
Type: cell-based
Procedure, shortened: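 Uninfected Vero 76 cells were exposed to compound, and viability was assessed 72 h post-treatment.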

SMILES | CC50
COc1ccc(N2C(=O)c3cc([N+](=O)[O-])ccc3N=C3C2N(Cc2ccccc2)CCN3C)cc1 (centres undefined) | > 30 µM
COc1ccc(N2C(=O)c3cc([N+](=O)[O-])ccc3N=C3C2N(Cc2ccccc2)CCN3Cc2ccccc2)cc1 (centres undefined) | > 30 µM
COc1ccc(N2C(=O)c3cc(C#N)ccc3N=C3C2N(C)CCN3C)cc1 (centres undefined) | > 30 µM
COc1ccc(N2C(=O)c3cc([N+](=O)[O-])ccc3N=C3C2N(C2CCCCC2)CCN3C)cc1 (centres undefined) | > 30 µM
CN1CCN(C)C2C1=Nc1ccc(F)cc1C(=O)N2c1ccccc1 (centres undefined) | > 30 µM
COc1ccc(N2C(=O)c3cc(C#N)cc(Br)c3N=C3C2N(C)CCN3C)cc1F (centres undefined) | > 30 µM
CN1CCN(C)C2C1=Nc1ccc(C#N)cc1C(=O)N2c1ccccc1 (centres undefined) | > 30 µM
COc1ccc(N2C(=O)c3cc([N+](=O)[O-])ccc3N=C3[C@@H]2N(C)[C@@H]2CCCC[C@H]2N3C)cc1 | > 30 µM
CN1CCN(C)C2C1=Nc1cc([N+](=O)[O-])ccc1C(=O)N2c1ccccc1 (centres undefined) | > 30 µM
